In PMC10582678 (Clinical and Translational Science, 2023):
Entries after “also recorded” stand apart in the source; their conditions may differ.

Legend:
[1] = system: EGFR, ITK, Lck, SRC, LYN, and JAK3; experiment: Selectivity for BTK over other kinases; format: biochemical; conditions: stated in introduction
[2] = Plasma pharmacokinetics, single ascending dose; format: in vivo, human; conditions: for CL/F / AUC(0-t): mean ± SD; for T last: median (min, max); for Tmax / half-life / AUC(0-inf) / MRT / Vd/F / AUC(0-t) / Cmax: human, plasma; for Tmax / half-life / AUC(0-inf) / MRT / Vd/F / AUC(0-t): oral; for Cmax: po
How it was run: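 Healthy subjects received single oral doses under fasting conditions: 100 mg (three subjects), or 200, 400, 600 or 800 mg in cohorts of eight randomized 6 active:2 placebo, double-blind. Plasma drug was quantified by validated HPLC-tandem accurate mass spectrometry with a calibration range of 5.00–5000 ng/mL. Cmax, Tmax, AUC, t1/2, CL/F, Vz/F and MRT were derived by noncompartmental analysis and reported as mean ± SD (%CV) or median.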

[3] = target: BTK (Homo sapiens, UniProt Q06187); experiment: BTK receptor occupancy in peripheral blood monocytes; format: in vivo
Sequence of BTK (Q06187 whole entry): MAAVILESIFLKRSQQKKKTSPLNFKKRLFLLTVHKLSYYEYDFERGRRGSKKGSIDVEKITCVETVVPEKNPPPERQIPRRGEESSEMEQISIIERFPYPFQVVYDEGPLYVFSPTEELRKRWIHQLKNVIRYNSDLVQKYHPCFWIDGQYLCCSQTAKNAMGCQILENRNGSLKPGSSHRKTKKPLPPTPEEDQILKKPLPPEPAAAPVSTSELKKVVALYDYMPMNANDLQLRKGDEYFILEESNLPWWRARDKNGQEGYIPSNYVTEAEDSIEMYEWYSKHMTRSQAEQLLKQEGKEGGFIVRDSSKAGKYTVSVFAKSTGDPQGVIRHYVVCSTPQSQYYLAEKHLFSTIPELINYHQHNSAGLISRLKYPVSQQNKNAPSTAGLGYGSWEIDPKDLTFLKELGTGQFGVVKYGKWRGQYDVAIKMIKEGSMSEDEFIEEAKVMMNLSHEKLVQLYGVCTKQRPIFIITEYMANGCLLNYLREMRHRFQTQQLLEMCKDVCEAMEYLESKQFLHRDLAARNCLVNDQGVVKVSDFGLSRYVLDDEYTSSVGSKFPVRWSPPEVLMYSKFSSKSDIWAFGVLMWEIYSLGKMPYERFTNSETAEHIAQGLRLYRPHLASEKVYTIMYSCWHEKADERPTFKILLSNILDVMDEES
How it was run: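 Peripheral blood was sampled from healthy adult Chinese subjects given oral test compound or placebo. In the multiple-dose part, samples were taken at 0, 12, 24 and 168 h after the first dose (day 1) and at 0 and 12 h after the last dose (day 10). In the food-effect part, samples were taken at 0, 12, 24 and 120 h postdose. BTK occupancy was measured by validated ELISA (sensitivity 1.784 ng/mL). Negative placebo values were set to 0.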

[4] = Safety, adverse events, food effect study; format: in vivo, human; conditions: for AEs / Increased blood triglycerides / Abdominal discomfort / Constipation / Decreased leukocyte count / Decreased lymphocyte count / Decreased neutrophil count / Dermatitis allergic / Dyspepsia / Increased ALT / Increased AST / Increased blood bilirubin / Increased blood cholesterol / Increased blood creatinine / Lethargy / Mouth ulceration / Oropharyngeal pain / Sinus arrythmia / Treatment discontinuation due to AEs / Upper respiratory tract infection: Food effect 600 mg, n (%)
How it was run: (§1)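 Safety was monitored by vital signs, clinical laboratory tests, physical examination, 12-lead ECG, AEs and SAEs. AEs were coded with MedDRA 23.1 and graded by CTCAE 5.0. Subjects were discharged 6 days after the last dose, with a follow-up visit 8–14 days after the last dose. The safety set comprised randomized subjects who received active drug or placebo and had post-dose safety data.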

[5] = Safety, adverse events, whole study; format: in vivo, human
How it was run: as §1

[6] = among 57 subjects who received SN1011

SMILES: N#CN1C[C@H](n2nc(-c3ccc(Oc4ccc(Cl)cn4)cc3)c(C(N)=O)c2N)CCC12CC2 [SN1011, 5-amino-3-(4-((5-chloro-2-pyridinyl)oxy)phenyl)-1-((6R)-4-cyano-4-azaspiro[2.5]octan-6-yl)-1H-pyrazole-4-carboxamide]
- selectivity for BTK over other kinases [1]: 700 fold
- CL/F ([2]; SAD 100 mg): 49.6 ± 13.9 (28%) L/h
- T last ([2]; SAD 100 mg): 48.0 (48.0, 72.0) h
- CL/F ([2]; SAD 200 mg): 44.8 ± 15.3 (34%) L/h
- T last ([2]; SAD 200 mg): 72.0 (48.0, 96.0) h
- CL/F ([2]; SAD 400 mg): 36.5 ± 9.1 (25%) L/h
- T last ([2]; SAD 400 mg): 96.0 (72.0, 144.0) h
- CL/F ([2]; SAD 600 mg): 43.4 ± 19.5 (45%) L/h
- T last ([2]; SAD 600 mg): 108.0 (72.0, 144.0) h
- CL/F ([2]; SAD 800 mg): 44.8 ± 22.3 (50%) L/h
- T last ([2]; SAD 800 mg): 132.0 (120.0, 144.1) h
- Tmax [2]: 3 to 5 h
- half-life [2]: 15.5 to 21.8 h
- AUC(0-inf) ([2]; 100 mg): 2110 ± 525 ng·h/mL
- MRT ([2]; 100 mg): 26.4 ± 1.7 h
- Tmax ([2]; 100 mg): 4 h
- Vd/F ([2]; 100 mg): 1210 ± 497 L
- half-life ([2]; 100 mg): 16.5 ± 2.1 h
- AUC(0-t) ([2]; 100 mg, AUC0-24, SAD 100 mg): 1240 ± 339 ng·h/mL
- AUC(0-t) ([2]; 100 mg, AUC0-t, SAD 100 mg): 1880 ± 523 ng·h/mL
- AUC(0-inf) ([2]; 200 mg): 4920 ± 1710 ng·h/mL
- MRT ([2]; 200 mg): 22.9 ± 4 h
- Tmax ([2]; 200 mg): 3 h
- Vd/F ([2]; 200 mg): 989 ± 293 L
- half-life ([2]; 200 mg): 15.5 ± 2.4 h
- AUC(0-t) ([2]; 200 mg, AUC0-24, SAD 200 mg): 3210 ± 1190 ng·h/mL
- AUC(0-t) ([2]; 200 mg, AUC0-t, SAD 200 mg): 4700 ± 1730 ng·h/mL
- AUC(0-inf) ([2]; 400 mg): 11600 ng·h/mL
- MRT ([2]; 400 mg): 29.4 ± 9.9 h
- Tmax ([2]; 400 mg): 3.5 h
- Vd/F ([2]; 400 mg): 997 ± 350 L
- half-life ([2]; 400 mg): 19.3 ± 6.5 h
- AUC(0-t) ([2]; 400 mg, AUC0-24, SAD 400 mg): 6510 ± 1960 ng·h/mL
- AUC(0-t) ([2]; 400 mg, AUC0-t, SAD 400 mg): 11300 ng·h/mL
- AUC(0-inf) ([2]; 600 mg): 16800 ng·h/mL
- MRT ([2]; 600 mg): 28.7 ± 8.5 h
- Tmax ([2]; 600 mg): 4 h
- Vd/F ([2]; 600 mg): 1060 ± 227 L
- half-life ([2]; 600 mg): 19.1 ± 6.4 h
- AUC(0-t) ([2]; 600 mg, AUC0-24, SAD 600 mg): 9100 ± 3420 ng·h/mL
- AUC(0-t) ([2]; 600 mg, AUC0-t, SAD 600 mg): 16400 ng·h/mL
- AUC(0-inf) ([2]; 800 mg): 22300 ng·h/mL
- MRT ([2]; 800 mg): 31.1 ± 6.3 h
- Tmax ([2]; 800 mg): 5 h
- Vd/F ([2]; 800 mg): 1400 ± 760 L
- half-life ([2]; 800 mg): 21.8 ± 4.1 h
- AUC(0-t) ([2]; 800 mg, AUC0-24, SAD 800 mg): 11500 ng·h/mL
- AUC(0-t) ([2]; 800 mg, AUC0-t, SAD 800 mg): 21900 ng·h/mL
- Cmax ([2]; 100 mg): 84.2 ± 16.4 ng/mL
- Cmax ([2]; 200 mg): 293 ± 132 ng/mL
- Cmax ([2]; 400 mg): 487 ± 221 ng/mL
- Cmax ([2]; 600 mg): 674 ± 259 ng/mL
- Cmax ([2]; 800 mg): 779 ± 405 ng/mL
- BTK receptor occupancy ([3]; MAD groups, 10 days of continuous q.d. administration of 400 and 600 mg): above 80%
- BTK receptor occupancy ([3]; over 24 h after single administration of 600 mg, fasted and fed states): above 83%
- AEs ([4]; Total N = 12): 7 (58.3)
- Increased blood triglycerides ([4]; Total N = 12): 5 (41.7)
- AEs ([4]; column Fasted-Fed): 5 (41.7)
- Abdominal discomfort ([4]; column Fasted-Fed): 0
- Constipation ([4]; column Fasted-Fed): 0
- Decreased leukocyte count ([4]; column Fasted-Fed): 0
- Decreased lymphocyte count ([4]; column Fasted-Fed): 0
- Decreased neutrophil count ([4]; column Fasted-Fed): 0
- Dermatitis allergic ([4]; column Fasted-Fed): 0
- Dyspepsia ([4]; column Fasted-Fed): 0
- Increased ALT ([4]; column Fasted-Fed): 0
- Increased AST ([4]; column Fasted-Fed): 0
- Increased blood bilirubin ([4]; column Fasted-Fed): 0
- Increased blood cholesterol ([4]; column Fasted-Fed): 0
- Increased blood creatinine ([4]; column Fasted-Fed): 0
- Increased blood triglycerides ([4]; column Fasted-Fed): 4 (33.3)
- Lethargy ([4]; column Fasted-Fed): 0
- Mouth ulceration ([4]; column Fasted-Fed): 0
- Oropharyngeal pain ([4]; column Fasted-Fed): 0
- Sinus arrythmia ([4]; column Fasted-Fed): 0
- Treatment discontinuation due to AEs ([4]; column Fasted-Fed): 1 (8.3)
- Upper respiratory tract infection ([4]; column Fasted-Fed): 0
- AEs ([4]; column Fed-Fasted): 2 (18.2)
- Abdominal discomfort ([4]; column Fed-Fasted): 0
- Constipation ([4]; column Fed-Fasted): 0
- Decreased leukocyte count ([4]; column Fed-Fasted): 0
- Decreased lymphocyte count ([4]; column Fed-Fasted): 0
- Decreased neutrophil count ([4]; column Fed-Fasted): 0
- Dermatitis allergic ([4]; column Fed-Fasted): 0
- Dyspepsia ([4]; column Fed-Fasted): 0
- Increased ALT ([4]; column Fed-Fasted): 0
- Increased AST ([4]; column Fed-Fasted): 0
- Increased blood bilirubin ([4]; column Fed-Fasted): 1 (9.1)
- Increased blood cholesterol ([4]; column Fed-Fasted): 0
- Increased blood creatinine ([4]; column Fed-Fasted): 0
- Increased blood triglycerides ([4]; column Fed-Fasted): 1 (9.1)
- Lethargy ([4]; column Fed-Fasted): 0
- Mouth ulceration ([4]; column Fed-Fasted): 0
- Oropharyngeal pain ([4]; column Fed-Fasted): 0
- Sinus arrythmia ([4]; column Fed-Fasted): 0
- Treatment discontinuation due to AEs ([4]; column Fed-Fasted): 0
- Upper respiratory tract infection ([4]; column Fed-Fasted): 0
- subjects who experienced AEs ([4]; food effect study, 12 subjects, 600 mg): 58.3%
- subjects with AE leading to study discontinuation ([4]; food effect study, 12 subjects, increased triglycerides, grade 3): 8.3%
- serious adverse events ([5]; all parts of the study): No serious adverse events; also recorded: no SAEs were reported
- subjects who experienced AEs [5, 6]: 28
- total number of AEs [5, 6]: 55
